In ChEMBL document CHEMBL4619807, “Exploration of Alternative Scaffolds for P2Y14 Receptor Antagonists Containing a Biaryl Core” (J Med Chem, 2020):
Converted amounts (≈) assume the structure as drawn. Blank lines part the entries; values can stand above or below the compound they belong to. The source made the active and inactive calls. The calls are words filed in the database; no cut-off is given here.

How the values were obtained:
[1] = target: 5-hydroxytryptamine receptor 1D (Homo sapiens, UniProt P28221); experiment: Binding affinity to 5HT1D receptor (unknown origin)
Sequence of 5-hydroxytryptamine receptor 1D (P28221 whole entry): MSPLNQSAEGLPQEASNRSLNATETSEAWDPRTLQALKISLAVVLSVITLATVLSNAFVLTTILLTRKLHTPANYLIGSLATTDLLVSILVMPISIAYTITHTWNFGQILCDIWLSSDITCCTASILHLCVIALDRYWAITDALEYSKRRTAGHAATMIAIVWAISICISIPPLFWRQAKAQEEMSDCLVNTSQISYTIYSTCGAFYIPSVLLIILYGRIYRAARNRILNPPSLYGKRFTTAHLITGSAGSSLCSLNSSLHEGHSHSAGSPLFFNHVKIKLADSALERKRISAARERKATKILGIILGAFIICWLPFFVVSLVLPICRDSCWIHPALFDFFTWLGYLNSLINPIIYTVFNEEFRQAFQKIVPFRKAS

[2] = Unbound fraction in mouse plasma; assay type: ADME, cell-free
Outline: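 Plasma protein binding measured at 10 μM compound in human and mouse plasma, expressed as percent unbound (mean ± SD). Verapamil and warfarin were positive controls.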

Mus musculus = experiment: Antiasthmatic activity in Aspergillus oryzae protease-mediated C57BL/6J mouse model of allergic asthma assessed as reduction in eosinophil infiltration in bronchoalveolar lavage fluid at 10 mg/kg, ip dosed 30 mins before OVA aerosol challenge and measured 2 days post-challenge by cell differential count assay; assay type: functional, organism-based
Homo sapiens = organism: Homo sapiens; experiment: Selectivity index, ratio of IC50 for inhibition of MRS4174 binding to human P2Y14R expressed in CHO cells to IC50 for inhibition of MRS4174 binding to mouse P2Y14R expressed in […] cells; assay type: cell-based
Outline: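 Ratio of human to mouse IC50 from fluorescent-tracer binding. Human P2Y14R was in CHO cells in a 96-well format. Mouse P2Y14R was in HEK293 cells, with 30 min antagonist pre-incubation and then 20 nM tracer for 30 min at 37 °C. Both read by flow cytometry.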

[3] = Binding affinity to sigma 2 receptor (unknown origin); design: species or system Homo sapiens
P2Y purinoceptor 14 [4] = target: T1, P2Y purinoceptor 14 (Mus musculus, UniProt Q9ESG6); experiment: Inhibition of MRS4174 binding to mouse P2Y14R expressed in HEK293 cells pre-incubated for 30 mins before MRS4174 addition and further incubated for 30 mins by flow cytomtery based competitive fluorescence assay; assay type: cell-based
T1 sequence (Q9ESG6 whole entry): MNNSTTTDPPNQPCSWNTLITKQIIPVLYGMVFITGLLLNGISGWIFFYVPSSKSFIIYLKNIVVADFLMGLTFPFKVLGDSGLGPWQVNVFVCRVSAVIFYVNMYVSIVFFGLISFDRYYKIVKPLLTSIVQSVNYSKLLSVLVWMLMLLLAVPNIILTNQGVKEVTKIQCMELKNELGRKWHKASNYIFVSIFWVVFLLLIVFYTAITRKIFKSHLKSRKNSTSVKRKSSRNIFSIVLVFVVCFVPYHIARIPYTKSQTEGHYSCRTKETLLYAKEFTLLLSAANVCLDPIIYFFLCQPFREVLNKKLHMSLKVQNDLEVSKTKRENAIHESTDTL
Outline: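 Competitive whole-cell binding in HEK293 cells stably expressing N-terminally HA-tagged mouse P2Y14R, grown in a 24-well plate to 80–90% confluency. Antagonist given at 1 nM–100 μM in serum-containing EMEM for 30 min at 37 °C, then tracer added at 20 nM final for 30 min.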

[5] = Binding affinity to 5HT6 receptor (unknown origin); design: species or system Homo sapiens
[6] = Solubility in 10% DMSO in water; assay type: physicochemical; details: buffer
Outline: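 Compound dissolved in DMSO without basification, then diluted with water to 10% DMSO at 1 mg/mL. Solubility was judged by the absence of precipitation on dilution.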

[7] = Aqueous solubility at pH 7.4 by pION method; assay type: physicochemical
Outline: (§1)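 Equilibrium aqueous solubility measured by the pION method at pH 4.0 and at pH 7.4, in μg/mL; mean ± SD.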

[8] = Aqueous solubility at pH 4 by pION method; assay type: physicochemical; outline: as §1
[9] = Lipophilicity, change in Constant K of the compound by RP-HPLC analysis relative to PPTN; assay type: physicochemical
Outline: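 Lipophilicity taken from reversed-phase HPLC retention time on a C18 column. Elution used a 20 min gradient of 10 to 100% acetonitrile in 10 mM triethylammonium acetate. Reported as Δk against the reference antagonist.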

[10] = Bioavailability in rat at 1 to 10 mg/kg, ip; assay type: ADME, organism-based; details: in vivo
Outline: (§2)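 Rats dosed intraperitoneally at 1, 3 and 10 mg/kg and intravenously at 0.5 mg/kg. Solubilizing vehicle was aqueous DMSO. Plasma concentrations followed over time up to 12 h. Bioavailability derived from ip exposure relative to the iv dose.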

[11] = Cmax in rat at 10 mg/kg, ip after 3 to 4 hrs; assay type: ADME, organism-based; design: dose 10 mg/kg, route intraperitoneal; details: in vivo; outline: as §2
[12] = Tmax in rat at 10 mg/kg, ip; assay type: ADME, organism-based; details: in vivo; outline: as §2
[13] = Drug level in rat at 10 mg/kg, ip after 12 hrs; assay type: ADME, organism-based; details: in vivo; outline: as §2
[14] = Plasma concentration in rat at 1 mg/kg, ip after 2 hrs; assay type: ADME, organism-based; outline: as §2
[15] = Plasma concentration in rat at 1 mg/kg, ip after 4 hrs; assay type: ADME, organism-based; outline: as §2
[16] = Half life in rat at 1 mg/kg, ip; assay type: ADME, organism-based; details: in vivo
HepG2 = experiment: Toxicity in human HepG2 cells; assay type: cell-based
[17] = Stability in human plasma assessed as compound remaining level at 120 mins; assay type: ADME, cell-free; details: 2 h
[18] = Stability in mouse plasma assessed as compound remaining level at 120 mins; assay type: ADME, cell-free; details: 2 h
[19] = Half life in mouse liver microsomes; assay type: ADME, Microsome
[20] = Half life in rat liver microsomes; assay type: ADME, Microsome
[21] = Half life in human liver microsomes; assay type: ADME, Microsome
[22] = Half life in rat at 0.5 mg/kg, iv; assay type: ADME, organism-based; details: in vivo
P2Y purinoceptor 14 [23] = target: T2, P2Y purinoceptor 14 (Homo sapiens, UniProt Q15391); experiment: cell-based
T2 sequence (Q15391 whole entry): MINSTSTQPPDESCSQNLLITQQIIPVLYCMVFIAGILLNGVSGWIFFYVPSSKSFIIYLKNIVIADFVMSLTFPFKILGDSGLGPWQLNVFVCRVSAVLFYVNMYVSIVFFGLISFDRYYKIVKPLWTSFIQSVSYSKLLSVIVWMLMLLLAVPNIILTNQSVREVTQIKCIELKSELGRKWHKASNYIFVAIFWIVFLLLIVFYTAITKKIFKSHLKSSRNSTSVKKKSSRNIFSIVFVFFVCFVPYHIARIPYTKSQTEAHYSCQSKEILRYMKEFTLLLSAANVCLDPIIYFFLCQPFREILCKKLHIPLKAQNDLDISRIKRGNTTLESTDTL

P2Y purinoceptor 14 [24] = target: T2, P2Y purinoceptor 14; experiment: cell-based; remark: listed apart in the source
P2Y purinoceptor 14 [25] = target: T2, P2Y purinoceptor 14; experiment: cell-based; remark: listed apart in the source
P2Y purinoceptor 14 [26] = target: T2, P2Y purinoceptor 14; experiment: Inhibition of MRS4174 binding to human P2Y14R expressed in CHO cells pre-incubated for 30 mins before MRS4174 addition and further incubated for 30 mins at pH 7.4 by flow cytomtery based competitive fluorescence assay; assay type: cell-based
[27] = Permeability from apical to basolateral side in human Caco2 cells; assay type: ADME, cell-based; details: caco-2
[28] = Stability in simulated intestinal fluid assessed as compound remaining level at 120 mins; assay type: physicochemical; details: simulated gi fluid, 2 h
[29] = Stability in simulated gastric fluid assessed as compound remaining level at 120 mins; assay type: physicochemical; details: simulated gi fluid, 2 h
Cytochrome P450 2C9 = Cytochrome P450 2C9 (Homo sapiens, UniProt P11712); experiment: Inhibition of CYP2C9 (unknown origin); assay type: ADME
Sequence of Cytochrome P450 2C9 (P11712 whole entry): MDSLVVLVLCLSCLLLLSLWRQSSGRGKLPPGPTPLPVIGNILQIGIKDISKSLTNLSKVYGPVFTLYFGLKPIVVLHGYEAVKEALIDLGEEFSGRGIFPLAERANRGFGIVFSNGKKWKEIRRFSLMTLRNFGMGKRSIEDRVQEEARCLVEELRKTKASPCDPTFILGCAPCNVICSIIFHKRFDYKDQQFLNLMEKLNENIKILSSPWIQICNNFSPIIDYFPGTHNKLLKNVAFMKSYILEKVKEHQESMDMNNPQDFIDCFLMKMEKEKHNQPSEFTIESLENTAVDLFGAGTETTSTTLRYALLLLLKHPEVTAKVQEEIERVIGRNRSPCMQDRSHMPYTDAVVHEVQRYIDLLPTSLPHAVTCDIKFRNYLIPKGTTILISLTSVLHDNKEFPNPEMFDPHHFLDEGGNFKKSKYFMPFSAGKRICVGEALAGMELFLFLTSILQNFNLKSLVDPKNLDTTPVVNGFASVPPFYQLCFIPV

Cytochrome P450 2C19 = Cytochrome P450 2C19 (Homo sapiens, UniProt P33261); experiment: Inhibition of CYP2C19 (unknown origin); assay type: ADME
Sequence of Cytochrome P450 2C19 (P33261 whole entry): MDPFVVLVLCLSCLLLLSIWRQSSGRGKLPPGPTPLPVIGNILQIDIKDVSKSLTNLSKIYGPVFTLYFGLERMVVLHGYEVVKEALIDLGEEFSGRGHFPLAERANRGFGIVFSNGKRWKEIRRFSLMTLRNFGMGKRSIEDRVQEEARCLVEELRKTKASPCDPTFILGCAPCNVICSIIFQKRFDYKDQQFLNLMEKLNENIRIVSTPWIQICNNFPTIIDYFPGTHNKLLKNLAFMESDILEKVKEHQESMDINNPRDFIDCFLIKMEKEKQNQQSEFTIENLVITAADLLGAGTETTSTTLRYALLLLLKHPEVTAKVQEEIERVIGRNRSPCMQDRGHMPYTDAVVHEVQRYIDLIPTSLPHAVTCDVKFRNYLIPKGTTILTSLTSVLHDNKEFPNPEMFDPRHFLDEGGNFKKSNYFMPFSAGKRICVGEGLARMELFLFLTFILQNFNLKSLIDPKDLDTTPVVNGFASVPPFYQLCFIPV

Cytochrome P450 2D6 = Cytochrome P450 2D6 (Homo sapiens, UniProt P10635); experiment: Inhibition of CYP2D6 (unknown origin); assay type: ADME
Sequence of Cytochrome P450 2D6 (P10635 whole entry): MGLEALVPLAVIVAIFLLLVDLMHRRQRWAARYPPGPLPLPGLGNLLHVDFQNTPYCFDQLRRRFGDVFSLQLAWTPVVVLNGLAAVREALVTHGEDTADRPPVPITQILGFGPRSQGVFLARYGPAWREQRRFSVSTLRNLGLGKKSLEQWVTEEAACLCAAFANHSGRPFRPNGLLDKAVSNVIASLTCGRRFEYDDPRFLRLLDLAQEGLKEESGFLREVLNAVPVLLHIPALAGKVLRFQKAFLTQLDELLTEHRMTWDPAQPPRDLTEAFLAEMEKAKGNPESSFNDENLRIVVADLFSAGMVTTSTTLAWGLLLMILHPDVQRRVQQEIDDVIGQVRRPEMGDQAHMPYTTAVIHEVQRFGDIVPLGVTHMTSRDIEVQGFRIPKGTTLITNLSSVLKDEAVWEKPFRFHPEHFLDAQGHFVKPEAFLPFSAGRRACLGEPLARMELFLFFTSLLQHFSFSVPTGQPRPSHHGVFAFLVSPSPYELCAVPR

[30] = Stability in rat plasma assessed as compound remaining level at 120 mins; assay type: ADME, cell-free; details: 2 h
[31] = target: Voltage-gated inwardly rectifying potassium channel KCNH2 (Homo sapiens, UniProt Q12809); experiment: Inhibition of human ERG
Sequence of Voltage-gated inwardly rectifying potassium channel KCNH2 (Q12809 whole entry): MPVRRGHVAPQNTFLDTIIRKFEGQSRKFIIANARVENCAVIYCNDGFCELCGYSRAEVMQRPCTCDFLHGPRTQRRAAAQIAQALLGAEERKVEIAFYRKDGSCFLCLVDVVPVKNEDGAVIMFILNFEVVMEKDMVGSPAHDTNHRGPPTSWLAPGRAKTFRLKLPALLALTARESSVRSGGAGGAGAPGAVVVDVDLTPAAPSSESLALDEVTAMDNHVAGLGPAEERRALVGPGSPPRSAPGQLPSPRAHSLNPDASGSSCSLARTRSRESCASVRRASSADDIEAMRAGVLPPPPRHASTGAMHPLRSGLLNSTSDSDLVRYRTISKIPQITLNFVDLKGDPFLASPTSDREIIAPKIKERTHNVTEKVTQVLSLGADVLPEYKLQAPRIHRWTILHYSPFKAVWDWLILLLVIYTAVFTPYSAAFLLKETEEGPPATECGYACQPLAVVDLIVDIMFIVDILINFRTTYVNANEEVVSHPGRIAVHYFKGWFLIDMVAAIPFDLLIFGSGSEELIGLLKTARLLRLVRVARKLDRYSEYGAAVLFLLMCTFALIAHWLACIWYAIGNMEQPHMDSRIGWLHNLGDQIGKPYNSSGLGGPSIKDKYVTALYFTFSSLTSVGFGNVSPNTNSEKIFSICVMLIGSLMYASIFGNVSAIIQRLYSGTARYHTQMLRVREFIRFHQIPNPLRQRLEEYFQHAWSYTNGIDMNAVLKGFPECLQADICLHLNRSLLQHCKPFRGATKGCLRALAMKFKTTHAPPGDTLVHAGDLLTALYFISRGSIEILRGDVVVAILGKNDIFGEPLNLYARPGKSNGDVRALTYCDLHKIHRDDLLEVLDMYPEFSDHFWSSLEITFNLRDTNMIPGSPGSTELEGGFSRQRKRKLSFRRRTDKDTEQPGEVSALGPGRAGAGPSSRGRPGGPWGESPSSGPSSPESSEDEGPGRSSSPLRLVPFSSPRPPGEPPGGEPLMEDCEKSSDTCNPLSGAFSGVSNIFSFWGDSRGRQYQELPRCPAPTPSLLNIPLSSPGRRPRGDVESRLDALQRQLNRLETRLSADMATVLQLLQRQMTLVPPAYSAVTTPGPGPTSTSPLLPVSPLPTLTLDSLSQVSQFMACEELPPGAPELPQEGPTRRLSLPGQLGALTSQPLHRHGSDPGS

Cannabinoid receptor 1 [32] = target: T3, Cannabinoid receptor 1 (Homo sapiens, UniProt P21554); experiment: Agonist activity at CB1 receptor (unknown origin)
T3 sequence (P21554 whole entry): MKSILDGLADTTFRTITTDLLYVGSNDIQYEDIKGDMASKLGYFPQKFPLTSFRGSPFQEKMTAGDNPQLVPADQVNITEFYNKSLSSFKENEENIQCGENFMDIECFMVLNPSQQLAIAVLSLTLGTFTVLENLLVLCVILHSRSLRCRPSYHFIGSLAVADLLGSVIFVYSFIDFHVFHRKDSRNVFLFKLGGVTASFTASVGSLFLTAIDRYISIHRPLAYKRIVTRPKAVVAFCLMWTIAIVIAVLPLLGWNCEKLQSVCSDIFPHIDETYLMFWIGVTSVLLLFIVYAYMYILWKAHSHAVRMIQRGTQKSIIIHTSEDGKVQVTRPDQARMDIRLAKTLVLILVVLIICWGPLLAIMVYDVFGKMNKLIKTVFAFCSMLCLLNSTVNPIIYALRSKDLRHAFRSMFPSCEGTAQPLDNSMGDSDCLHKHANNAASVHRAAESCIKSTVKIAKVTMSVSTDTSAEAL
Outline: (§3)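 Tested through the Psychoactive Drug Screening Program as functional agonist and antagonist at CB1 and CB2 cannabinoid receptors, with an upper test concentration of 10 μM.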

Cannabinoid receptor 1 [33] = target: T3, Cannabinoid receptor 1; experiment: Antagonist activity at CB1 receptor (unknown origin); outline: as §3
Cannabinoid receptor 2 [34] = target: T4, Cannabinoid receptor 2 (Homo sapiens, UniProt P34972); experiment: Agonist activity at CB2 receptor (unknown origin); outline: as §3
T4 sequence (P34972 whole entry): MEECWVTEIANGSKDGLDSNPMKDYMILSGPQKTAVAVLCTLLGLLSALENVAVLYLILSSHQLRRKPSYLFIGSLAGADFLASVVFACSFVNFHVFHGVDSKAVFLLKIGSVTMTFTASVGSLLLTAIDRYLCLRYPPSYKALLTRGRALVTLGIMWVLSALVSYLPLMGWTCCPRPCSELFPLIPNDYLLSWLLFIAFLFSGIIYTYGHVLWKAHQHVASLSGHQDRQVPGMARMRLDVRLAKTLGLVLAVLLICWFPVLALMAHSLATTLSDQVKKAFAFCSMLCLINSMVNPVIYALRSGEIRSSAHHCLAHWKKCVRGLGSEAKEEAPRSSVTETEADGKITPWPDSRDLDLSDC

Cannabinoid receptor 2 [35] = target: T4, Cannabinoid receptor 2; experiment: Antagonist activity at CB2 receptor (unknown origin); outline: as §3
[36] = target: Delta-type opioid receptor (Homo sapiens, UniProt P41143); experiment: Binding affinity to DOR (unknown origin)
Sequence of Delta-type opioid receptor (P41143 whole entry): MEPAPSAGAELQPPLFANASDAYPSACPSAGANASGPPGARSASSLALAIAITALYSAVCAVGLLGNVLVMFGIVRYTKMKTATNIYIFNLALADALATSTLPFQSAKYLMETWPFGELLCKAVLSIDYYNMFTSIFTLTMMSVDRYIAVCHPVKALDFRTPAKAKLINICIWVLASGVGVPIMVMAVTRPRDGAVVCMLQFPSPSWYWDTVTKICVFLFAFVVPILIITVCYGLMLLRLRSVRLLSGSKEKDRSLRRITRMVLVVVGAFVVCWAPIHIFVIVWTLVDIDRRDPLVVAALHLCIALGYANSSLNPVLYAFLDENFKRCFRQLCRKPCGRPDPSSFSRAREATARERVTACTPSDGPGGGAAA

- Ki [1]: 4340 nM
- Fu [2]: 0.83%
SMILES: NCCCNC(=O)c1ccc(-c2cc(C(=O)O)cc(-n3cc(-c4ccc(C(F)(F)F)cc4)nn3)c2)s1
- Activity (Mus musculus): Active

SMILES: O=C(O)c1cc(-c2ccc(N3CCNCC3)cc2)cc(-n2cc(-c3ccc(C(F)(F)F)cc3)nn2)c1
- Ratio IC50 (Homo sapiens): 2.1
- Ki [3]: 6700 nM

SMILES: NC(=O)c1ccc(-c2cc(C(=O)O)cc(-n3cc(-c4ccc(C(F)(F)F)cc4)nn3)c2)cc1
- IC50 (P2Y purinoceptor 14 [4]): 902 nM
- Ratio IC50 (Homo sapiens): 3.4
- Ki [5]: 6890 nM

SMILES: O=C(O)c1cc(-c2ccc(C34CCN(CC3)CC4)cc2)c2ccc(-c3ccc(C(F)(F)F)cc3)cc2c1
- IC50 (P2Y purinoceptor 14 [4]): 21.4 nM
- solubility [6]: 1000 µg/mL (≈ 1990 µM)
- solubility ([7]; aqueous, read-out: solubility): 0.44 to 0.55 µg/mL (≈ 0.877 to 1.1 µM)
- solubility ([8]; aqueous, read-out: solubility): 1.5 to 14.3 µg/mL (≈ 2.99 to 28.5 µM)
- fold change (FC) [9]: 1.24
- bioavailability [10]: 100%
- Cmax [11]: 900 ng/mL
- Tmax [12]: 3 to 4 h
- Drug uptake [13]: 200 to 400 ng/kg
- concentration at 2 h [14]: 165 nM
- concentration at 4 h [15]: 292 nM
- half-life [16]: 5.1 h
- IC50 (HepG2): > 20000 nM
- Activity (Mus musculus): Active
- Stability [17]: 100%
- Stability [18]: 100%
- t1/2 [19]: 1.12 h
- t1/2 [20]: 1.33 h
- t1/2 [21]: > 4 h
- half-life [22]: 3.46 h
- IC50 (P2Y purinoceptor 14 [23]): 38.1 nM
- IC50 (P2Y purinoceptor 14 [24]): 57 nM
- IC50 (P2Y purinoceptor 14 [25]): 84.5 nM

SMILES: O=C(O)c1cc(-c2ccc(C34CCN(CC3)CC4)cc2)cc(-n2cc(-c3ccc(C(F)(F)F)cc3)nn2)c1
- IC50 (P2Y purinoceptor 14 [26]): 105 nM
- IC50 (P2Y purinoceptor 14 [4]): 845 nM
- solubility ([7]; aqueous, read-out: solubility): 0.1 to 1.1 µg/mL (≈ 0.193 to 2.12 µM)
- solubility ([8]; aqueous, read-out: solubility): 2.8 to 14.5 µg/mL (≈ 5.4 to 27.9 µM)
- fold change (FC) [9]: -0.09
- bioavailability [10]: 100%
- Cmax [11]: 900 ng/mL
- Tmax [12]: 3 to 4 h
- Drug uptake [13]: 200 to 400 ng/kg
- concentration at 2 h [14]: 206 nM
- concentration at 4 h [15]: 163 nM
- half-life [16]: 4.6 h
- Papp [27]: 0.09 ×10⁻⁶ cm/s
- IC50 (HepG2): > 20000 nM
- Stability [28]: 102%
- Stability [29]: 106%
- IC50 (Cytochrome P450 2C9): > 30000 nM
- IC50 (Cytochrome P450 2C19): > 30000 nM
- IC50 (Cytochrome P450 2D6): > 30000 nM
- Stability [17]: 86.8%
- Stability [30]: 89.4%
- Stability [18]: 79.5%
- t1/2 [19]: 5.18 h
- t1/2 [20]: 1.8 h
- t1/2 [21]: 3.2 h
- IC50 [31]: 16800 nM
- half-life [22]: 0.72 h

- IC50 (P2Y purinoceptor 14 [26]): > 100000 nM
SMILES: O=C(O)c1[nH]c(-c2ccc(C3=CCNCC3)cc2)cc1-n1cc(-c2ccc(C(F)(F)F)cc2)nn1

SMILES: O=C(O)c1cc(-c2ccc(C3CCNCC3)cc2)c2ccc(-c3ccc(C(F)(F)F)cc3)cc2c1 [PPTN]
- EC50 (Cannabinoid receptor 1 [32]): > 10000 nM
- EC50 (Cannabinoid receptor 1 [33]): > 10000 nM
- EC50 (Cannabinoid receptor 2 [34]): > 10000 nM
- EC50 (Cannabinoid receptor 2 [35]): > 10000 nM
- solubility ([7]; buffer): 0.36 µg/mL (≈ 0.757 µM)
- solubility ([8]; buffer): 1.1 µg/mL (≈ 2.31 µM)
- Activity (Mus musculus): Active

SMILES: O=C(O)c1cc(-c2ccc(C34CCNCC3C4)cc2)cc(-n2cc(-c3ccc(C(F)(F)F)cc3)nn2)c1 (stereo unspecified)
- IC50 (P2Y purinoceptor 14 [26]): 359 nM
- IC50 (P2Y purinoceptor 14 [4]): 1160 nM
- Ratio IC50 (Homo sapiens): 3.3
- Ki [36]: 2630 nM
- Ki [3]: 300 nM
